The results in this text go back to the RNAGym collection of RNA variant scans (doi:10.1038/nmeth.2970).

The labels stand for the following.
B1: NELF-E aptamer (parent)
chain: CCCAACGACUGCCGAGCGAGAUUACGCUUGAGCGCCCCACUGAGGAUGCCCACGGGCGAUUGGGGCACGG

The variants in the series derive from B1. The series can be described thus: HiTS-RAP. The settings on record: with NELF-E (Drosophila). The gist of the method: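 Aptamer DNA templates carrying a T7 promoter and ter site were sequenced on an Illumina GAIIx flowcell, then transcribed in situ by T7 RNA polymerase and halted by GST-Tus (30 minutes, 37°C). Clusters were imaged after 30-minute room-temperature equilibration with NELF-E-mOrange at 0.064 to 1000 nM in HEPES binding buffer, and only the first binding curve was used. Intensities were normalised to sequencing intensity and averaged per sequence. Kd came from weighted Hill fits, keeping fits with variance below 1,000,000.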
Take CCCAACGACUGCCGAGCGAGAUGACGCUUGAGCGCCCCACUGAGGAUGCCCACGGGCGAUUUGGGCACGG [U23G G62U]: the Kd is 9.09 nM.

As to CCCAACGACUGCCGAGCGAGAUGACGCUUGAGCGCCCCACUGAGGAUGCCCACGGGCGAUUAGGGCACGG [U23G G62A], the Kd was found to be 15.5 nM.

For the variant CCCAACGACUGCCGAGCGAGAUGACGCUUGAGCGCCCCACCGAGGAUGCCCACGGGCGAUUGGGGCACGG [U23G U41C], the Kd is 93.8 nM.

CCCAACGACUGCCGAGCGAGAUGACGCUUGAGCGCCCCACAGAGGAUGCCCACGGGCGAUUGGGGCACGG [U23G U41A]: the Kd came to 66.7 nM.

On to CCCAACGACUGCCGAGCGAGAUGACGCUUGAGCGCCCCACGGAGGAUGCCCACGGGCGAUUGGGGCACGG [U23G U41G], for which the Kd came out at 5.48 nM.

As to CCCAACGACUGCCGAGCGAGAUGACGCUUGAGCGCCCCACUGAGGAUGCCCACGGGCGAUAGGGGCACGG [U23G U61A], the equilibrium dissociation constant (Kd) is 31 nM.

On to CCCAACGACUGCCGAGCGAGAUGACGCUUGAGCGCCCCACUGAGGAUGCCCACGGGCGAUGGGGGCACGG [U23G U61G], for which the Kd amounted to 6.91 nM.

Consider CCCAACGACUGCCGAGCGAGAUGACGCUUGAGCGCCCCACUGAGGAUGCCCACGGGCGAUCGGGGCACGG [U23G U61C], for which the dissociation constant Kd was 67.8 nM.

With CCCAACGACUGCCGAGCGAGAUGACGCUUGAGCGCCCCACUGAGGAUGCCCACGGUCGAUUGGGGCACGG [U23G G56U], the Kd is 5.61 nM.

On to CCCAACGACUGCCGAGCGAGAUGACGCUUGAGCGCCCCACUGAGGAUGCCCACGGACGAUUGGGGCACGG [U23G G56A], for which the equilibrium dissociation constant (Kd) came to 8.2 nM.

As to CCCAACGACUGCCGAGCGAGAUGACGCUUGAGCGCCCCACUGAGGAUGCCCACGGGCGAGUGGGGCACGG [U23G U60G], the Kd is 4.68 nM.

Take CCCAACGACUGCCGAGCGAGAUGACGCUUGAGCGCCCCACUGAGGAUGCCCACGGGCGAAUGGGGCACGG [U23G U60A]: the dissociation constant (Kd) was found to be 12.9 nM.

Regarding CCCAACGACUGCCGAGCGAGAUGACGCUUGAGCGCCCCACUGAGGAUGCCCACGGGCGACUGGGGCACGG [U23G U60C], the Kd was 11.9 nM.

Regarding CCCAACGACUGCCGAGCGAGAUGACGCUUGAGCGCCCCACUGAGGAUGCCCACGCGCGAUUGGGGCACGG [U23G G55C], the Kd is 6.97 nM.

For CCCAACGACUGCCGAGCGAGAUGACGCUUGAGCGCCCCACUGAGGAUGCCCACGUGCGAUUGGGGCACGG [U23G G55U], the Kd was determined as 8.32 nM.

As to CCCAACGACUGCCGAGCGAGAUGACGCUUGAGCGCCCCACUGAGGAUGCCCACGAGCGAUUGGGGCACGG [U23G G55A], the Kd came to 7.34 nM.

Regarding CCCAACGACUGCCGAGCGAGAUGACGCGUGAGCGCCCCACUGAGGAUGCCCACGGGCGAUUGGGGCACGG [U23G U28G], the dissociation constant (Kd) was determined as 7.22 nM.

CCCAACGACUGCCGAGCGAGAUGACGCAUGAGCGCCCCACUGAGGAUGCCCACGGGCGAUUGGGGCACGG [U23G U28A]: the Kd is 5.01 nM.

Regarding CCCAACGACUGCCGAGCGAGAUGACGCCUGAGCGCCCCACUGAGGAUGCCCACGGGCGAUUGGGGCACGG [U23G U28C], the Kd worked out at 9 nM.

In the case of CCCAACGACUGCCGAGCGAGAUGACGCUUGAGCGCCCCACUGAGGAUGCCCACUGGCGAUUGGGGCACGG [U23G G54U], the Kd amounted to 11.1 nM.

As for CCCAACGACUGCCGAGCGAGAUUGCGCUUGAGCGCCCCGCUGAGGAUGCCCACGGGCGAUUGGGGCACGG [A24G A39G], the Kd is 10.2 nM.

Turning to CCCAACGACUGCCGAGCGAGAUUGCGCUUGAGCGCCCCUCUGAGGAUGCCCACGGGCGAUUGGGGCACGG [A24G A39U], the Kd was found to be 29.5 nM.

On to CCCAACGACUGCCGAGCGAGAUGACGCUUGAGCGCCCCACUGAGGAUGCCCACGGGCUAUUGGGGCACGG [U23G G58U], for which the Kd came out at 15.1 nM.

Consider CCCAACGACUGCCGAGCGAGAUGACGCUUGAGCGCCCCACUGAGGAUGCCCACGGGCGAUUGGCGCACGG [U23G G64C], for which the Kd was found to be 6.24 nM.

For CCCAACGACUGCCGAGCGAGAUGACGCUUGAGCGCCCCACUGAGGAUGCCCACGGGCGAUUGGAGCACGG [U23G G64A], the Kd is 6.56 nM.

Consider CCCAACGACUGCCGAGCGAGAUGACGCUUGAGCGCCCCACUGAGGAUGCCCACGGGCGAUUGGUGCACGG [U23G G64U], for which the Kd is 6.13 nM.

For the variant CCCAACGACUGCCGAGCGAGAUGACGCUUGAGCGCCCCACUGAGGAUGCCCACGGGCGAUUGUGGCACGG [U23G G63U], the Kd came to 12.9 nM.

In the case of CCCAACGACUGCCGAGCGAGAUGACGCUUGAGCGCCCCACUGAGGAUGCCCACGGGCGAUUGAGGCACGG [U23G G63A], the dissociation constant Kd stood at 20.3 nM.

For CCCAACGACUGCCGAGCGAGAUGACGCUCGAGCGCCCCACUGAGGAUGCCCACGGGCGAUUGGGGCACGG [U23G U29C], the Kd came to 5.67 nM.

Turning to CCCAACGACUGCCGAGCGAGAUGACGCUAGAGCGCCCCACUGAGGAUGCCCACGGGCGAUUGGGGCACGG [U23G U29A], the Kd amounted to 5.6 nM.

With CCCAACGACUGCCGAGCGAGAUGACGCUGGAGCGCCCCACUGAGGAUGCCCACGGGCGAUUGGGGCACGG [U23G U29G], the Kd turned out to be 5.13 nM.

As for CCCAACGACUGCCGAGCGAGAUGACGCUUGAGCGCCCCACUGAGGAUGCCCACGGGCGAUUGGGACACGG [U23G G65A], the Kd was determined as 4.87 nM.

Take CCCAACGACUGCCGAGCGAGAUGACGCUUGAGCGCCCCACUGAGGAUGCCCACGGGCGAUUGGGUCACGG [U23G G65U]: the Kd was 6.65 nM.

Regarding CCCAACGACUGCCGAGCGAGAUUGCGCUUGAGCGCCCCACUGAGGAUGCCCACGGGCGAUUGGGGCACGG [A24G], the Kd is 5.47 nM.

In the case of CCCAACGACUGCCGAGCGAGAUUCCGCUUGAGCGCCCCACUGAGGAUGCCCACGGGCGAUUGGGGCACGG [A24C], the Kd amounted to 5.86 nM.

Consider CCCAACGACUGCCGAGCGAGAUUGCGCUUGGGCGCCCCACUGAGGAUGCCCACGGGCGAUUGGGGCACGG [A24G A31G], for which the Kd was determined as 6.54 nM.

In the case of CCCAACGACUGCCGAGCGAGAUUGCGCUUGUGCGCCCCACUGAGGAUGCCCACGGGCGAUUGGGGCACGG [A24G A31U], the Kd was found to be 6.88 nM.

Turning to CCCAACGACUGCCGAGCGAGAUGACGCUUGAGCGCCCCACUGAGGAGGCCCACGGGCGAUUGGGGCACGG [U23G U47G], the Kd stood at 6.6 nM.

CCCAACGACUGCCGAGCGAGAUGACGCUUGAGCGCCCCACUGAGGAAGCCCACGGGCGAUUGGGGCACGG [U23G U47A]: the Kd amounted to 13.5 nM.
